# STAT3 activator: activators of IL-6 induced STAT3 signaling. U3A cells, IL-6 STAT3-luciferase reporter, luminescence; 100% = signal with IL-6 EC80 alone. activation (% of control), % at 5.6 µM. actives 0.91% (n = 190,000). AID 871;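 active means activation above the screen-wide mean of compound activation plus 3 SD, cut at about 130% in these data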;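 further: 0% = background luminescence of wells with medium and substrate only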
#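 Detection: reporter luminescence signal / Assay system: STAT1-lacking human U3A cells, STAT3 luciferase reporter / Incubation: compound pre-incubation 1 h before IL-6, then 6 h stimulation at 37 °C / Control set: IL-6-only high control / Read-out: % activation relative to IL-6 control / Probe or stimulus: Interleukin-6, 33 ng/mL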
# STAT3 inh: reduces IL-6 driven STAT3 reporter signal | inhibition, % at 5.5 µM | U3A cells, IL-6 STAT3-luciferase reporter, luminescence; host cell line lacks STAT1 | AID 862 | actives 0.89% (n = 190,000);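 active means inhibition above the mean inhibition across all screened compounds plus 3 SD, cut at about 44% in these data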;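 further: 0% = DMSO only wells and 100% = 100 µM nifuroxazide control wells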
# APP 5'UTR act: activates APP 5'UTR luciferase reporter. activation, % at 2 µM. actives 1% (n = 190,000). SH-SY5Y APP 5'UTR luciferase reporter, luminescence; zero percent = DMSO vehicle wells;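 active means activation above a set limit, based on mean plus 3 SD of controls, cut at about 140% in these data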
# STAT1 inh: inhibitors of IFN-gamma induced STAT1 signaling | NIH 3T3 STAT1-luciferase reporter, luminescence | inhibition, % at 5.5 µM | actives 0.35% (n = 200,000) | AID 920;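 active means inhibition above a set limit, the mean inhibition across all tested compounds plus 3 SD, cut at about 34% in these data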;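 further: 0% = IFN-gamma with DMSO and 100% = IFN-gamma with 300 µM nifuroxazide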
# STAT1 activator: increases IFN-gamma driven STAT1 reporter signal; NIH 3T3 STAT1-luciferase reporter, luminescence; 100% = IFN-gamma alone, no compound; activation (% of control), % at 5.5 µM; actives 2.6% (n = 200,000);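 active means activation above the screen-wide mean activation plus 3 SD, cut at about 130% in these data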;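 further: raw ratio to IFN-gamma control signal so 100% means no change and 0% no light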
# NF-kB expr up: raises NF-kB expression in human neuronal cells; NF-kB reporter expression; stronger effect = higher value; fold change at 12.5 µM; actives 1.6% (n = 190,000); AID 1239; in the data active means fold change above about 3.3
# Active calls of the source: *; . = no result given. Shown are actives, neighbours in structure and some others; about 4.9% of the full set was active somewhere.
SMILES,STAT3 activator,STAT3 inh,APP 5'UTR act,STAT1 inh,STAT1 activator,NF-kB expr up
COC(=O)c1cc(-c2ccc(OC)c(OC)c2)n[nH]1,102,-4,-13,1,99,0.81
COc1ccc(NC(=O)CCC2CCCCC2)cc1S(=O)(=O)N1CCCCC1,97,9,2,8,93,0.6
COc1ccc(C(=O)NNC(=S)Nc2ccccc2)cc1,115,-16,141*,-33,130*,6.5*
CCOc1ccccc1N1C(=O)CC(Sc2n[nH]c(-c3ccccc3)n2)C1=O (stereo not drawn),98,5,-33,0,99,0.88
COc1ccc(/C(N)=N/OC(=O)Oc2ccccc2)cc1OC,106,-4,3,4,97,0.92
CCn1c(CN2CCN(Cc3ccc(C)cc3)C(CCO)C2)nc2ccccc21 (stereo not drawn),96,15,2,2,97,1.1
COc1cc(Cl)c(C)cc1NC(=S)NN,100,3,-14,4,95,1
CCOC(=O)Cc1ccc(NC(=O)c2ccc(C(C)(C)C)cc2)cc1,20,96*,-71,38*,67,0.36
Cc1ccc(OCc2nc(-c3ccccn3)no2)cc1,92,14,139*,-29,127,5.1*
CCN(CC)C(=O)c1cn(CCC#N)nc1-c1ccc(F)cc1,103,3,-2,-7,104,1.2
CCc1ccc(/C=C2\SC(=S)N(CCC(=O)N3CCN(C)CC3)C2=O)cc1,99,12,-9,-7,106,3.3*
Cc1cccc(NC(=O)CSc2nnc(NC(=O)c3ccco3)s2)c1,102,3,17,7,93,1.1
COc1ccc(NC(=O)NCCC2=CCCCC2)cc1,106,-3,53,-31,129*,2.9
CN(C)c1ccc(NC(=O)/C=C/c2ccccc2Cl)cc1,97,7,111,-54,149*,1.9
Nc1c(C(=O)N2CCCC2)sc2nc3c(cc12)CCCCCC3,104,-3,132,-50,147*,1.8
O=[N+]([O-])c1ccc(C(O)CN=Cc2ccc(O)cc2O)cc1 (stereo not drawn),94,12,17,-5,104,1.1
c1ccc(CCNc2ncnc3c2cnn3-c2ccccc2)cc1,98,7,135,-43,140*,6.5*
Nc1ncc(Br)cc1N=Cc1ccccc1,92,12,86,-55,149*,4.7*
O=C(CSc1nnnn1-c1ccccc1)Nc1nsc(-c2ccccc2)n1,103,3,6,3,98,7.9*
CCc1c(C)nc2ncnn2c1Nc1ccc(C)c(C)c1,95,8,-5,3,97,.
O=C(c1cc(S(=O)(=O)N2CCC3(CC2)OCCO3)ccc1F)N1CCCCC1,93,15,-9,0,99,1.2
O=C(C(=S)N1CCOCC1)c1c[nH]c2ccccc12,99,9,10,-11,108,1
Cc1ccccc1-n1nnnc1Sc1nnnn1-c1ccccc1,104,0,-5,26,76,0.62
CSc1ncccc1C(=O)OCc1ccc([N+](=O)[O-])cc1,95,12,21,-6,104,1.2
COc1ccc(NC(=O)c2cccc(OS(=O)(=O)N(C)C)c2)cc1,98,10,157*,-12,110,4.8*
SMILES,STAT3 activator,STAT3 inh,APP 5'UTR act,STAT1 inh,STAT1 activator,NF-kB expr up
CN(C)S(=O)(=O)Oc1cccc(C(=O)Nc2cccc(Cl)c2)c1,86,27,72,-18,116,1.6
CCC(C)NCC(=O)Nc1ccc(S(N)(=O)=O)cc1 (stereo not drawn),103,-2,12,-13,110,1
Cc1ccc(NC(=O)Cc2cc(C(=O)O)c3ccccc3n2)c(C)c1,98,7,-12,-16,114,4.6*
COCCn1c(C)cc(C(=O)COC(=O)CNC(=O)c2ccccc2)c1C,78,26,-7,4,96,1
c1ccc2c(Oc3ccc4c(c3)OCO4)nncc2c1,88,17,120,-41,138*,4.3*
CCc1ccc(-c2csc(-c3c[nH]c4ccccc34)n2)cc1,112,-14,40,-36,132*,2.7
COc1ccc(/C=C/C(=O)c2ccc(OC)cc2OC)c(OC)c1,.,.,8,1,98,1.5
O=C(NCCCn1ccnc1)c1nn2c(C(F)(F)F)cc(-c3ccc(Br)cc3)nc2c1Cl,93,12,-15,6,95,0.41
O=C(N/N=C/c1cccs1)c1c[nH]c2ccccc12,102,-3,44,-31,129*,2.3
O=C(NC(=S)Nc1ccc2c(c1)OCCO2)c1ccc(F)cc1Cl,112,-9,13,-35,131*,2
Cc1ccc(NC(=O)CN(C)S(=O)(=O)c2ccc(Br)s2)cc1F,106,-3,-2,-1,101,1.2
COc1ccc(C(=O)Nc2cccc(OC)c2)cc1,75,34,134,-21,120,5.8*
CN(C)/C=N/C(=S)Nc1ccc(Cl)cc1Cl,104,7,13,-37,132*,1.7
CC(C)(C)c1ccc(/C=C/C(=O)N2CCOCC2)cc1,114,-13,57,-36,132*,2.2
COc1cccc(-c2nc(NC(C)C)c3ccccc3n2)c1O,134*,-34,4,2,98,0.36
CC(C)N=C1NN=C(c2ccc(Cl)c(Cl)c2)CS1,74,37,172*,-41,136*,8.6*
O=C(COC(=O)C1CC1)Nc1ccc(N=Nc2ccccc2)cc1,94,6,101,-38,136*,1.2
Cc1ccccc1Nc1nc(N)nc(CSc2nc3ccccc3c(=O)n2C)n1,88,19,-7,8,93,0.58
COc1cccc2cc(-c3cn4cccc(C)c4n3)c(=O)oc12,105,-3,57,-39,136*,.
O=C(/C=C\Nc1ccccn1)c1ccccc1,33,85*,157*,45*,59,3.5*
COc1ccc(Nc2cccc(Cl)c2)c(C(=O)O)c1,95,4,-7,-7,106,3.6*
CN1CCN(Cn2cc(/C=C/C(=O)c3ccccc3)c3ccccc32)CC1,91,16,165*,-34,131*,13*
Cc1ccc(OC(=O)c2ccc(S(=O)(=O)N(C)C)cc2)c(-n2nc3ccccc3n2)c1,112,-10,85,-16,114,4.5*
Cc1ccc(S(=O)(=O)N(C)C)cc1NC(=O)CCc1c[nH]c2ccccc12,86,25,7,5,94,1.4
CN(C)/C=C1\Oc2ccc3ccccc3c2C1=O,92,17,86,-37,135*,3.7*
O=C(Nc1ccc(-c2nc3ccccc3o2)cc1)c1ccc2c(c1)OCO2,82,20,3,-10,109,1.1

# Screens (PubChem)
